Experiments:
Assay type in all cases: functional
[1] = system: Pseudoperonospora cubensis; test: Antifungal activity against Pseudoperonospora cubensis assessed as fungicidal activity at 200 mg/L (beneficial crop - cucumber)
How it was run: (§1)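 In vivo preventive test on cucumber as host plant.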

Podosphaera fuliginea = test: Antifungal activity against Podosphaera fuliginea assessed as fungicidal activity at 200 mg/L (beneficial crop - cucumber); how it was run: as §1
Botrytis cinerea = test: Antifungal activity against Botryotinia fuckeliana assessed as fungicidal activity at 200 mg/L (beneficial crop - cucumber); how it was run: as §1
Rhizoctonia solani = test: Antifungal activity against Rhizoctonia solani assessed as fungicidal activity at 200 mg/L (beneficial crop - cucumber); how it was run: as §1

Row | SMILES | inhibition at 200 µg/mL [1] | inhibition at 200 µg/mL (Podosphaera fuliginea) | inhibition at 200 µg/mL (Botrytis cinerea) | inhibition at 200 µg/mL (Rhizoctonia solani)
1 | CO/C=C(/C(=O)OC)c1ccccc1COc1ccc(C(=O)/C=C/c2ccc(Cl)c(Cl)c2)cc1 | 33% | 67% | 0% | 37%
2 | CO/C=C(/C(=O)OC)c1ccccc1COc1ccc(Cl)cc1C(=O)/C=C/c1ccccc1Cl | 0% | 0% | 0% | 0%
3 | CO/C=C(/C(=O)OC)c1ccccc1COc1ccc(Cl)cc1C(=O)/C=C/c1ccc(C)cc1 | 0% | 0% | 0% | 0%
4 | CO/C=C(/C(=O)OC)c1ccccc1COc1cccc(C(=O)/C=C/c2ccc(Cl)cc2)c1 | 100% | 96% | 0% | 0%
5 | CO/C=C(/C(=O)OC)c1ccccc1COc1ccc(C(=O)/C=C/c2ccccc2Cl)cc1 | 100% | 0% | 0% | 0%
6 | CO/C=C(/C(=O)OC)c1ccccc1COc1ccc(C(=O)/C=C/c2ccc(C)cc2)cc1 | 75% | 0% | 0% | 38%
7 | CO/C=C(/C(=O)OC)c1ccccc1COc1cccc(C(=O)/C=C/c2c(F)cccc2Cl)c1 | 97% | 13% | 0% | 0%
8 | CO/C=C(/C(=O)OC)c1ccccc1COc1cccc(C(=O)/C=C/c2cccc(Cl)c2)c1 | 33% | 30% | 0% | 0%
9 | CCc1ccc(/C=C/C(=O)c2ccc(OCc3ccccc3/C(=C\OC)C(=O)OC)cc2)cc1 | 15% | 56% | 0% | 69%
10 | CO/C=C(/C(=O)OC)c1ccccc1COc1ccc(C(=O)/C=C/c2cccc(F)c2)cc1 | 97% | 0% | 0% | 0%
11 | CO/C=C(/C(=O)OC)c1ccccc1COc1cccc(C(=O)/C=C/c2ccc(Br)cc2)c1 | 94% | 45% | 0% | 0%
12 | CO/C=C(/C(=O)OC)c1ccccc1COc1cccc(C(=O)/C=C/c2cccs2)c1 | 0% | 0% | 24% | 0%
13 | CO/C=C(/C(=O)OC)c1ccccc1COc1ccc(C(=O)/C=C/c2ccc(C)c(C)c2)cc1 | 67% | 30% | 0% | 0%
14 | CCc1ccc(/C=C/C(=O)c2cccc(OCc3ccccc3/C(=C\OC)C(=O)OC)c2)cc1 | 100% | 78% | 0% | 0%
15 | CO/C=C(/C(=O)OC)c1ccccc1COc1ccc(C(=O)/C=C/c2ccccc2Br)cc1 | 83% | 67% | 0% | 21%
16 | CO/C=C(/C(=O)OC)c1ccccc1COc1ccccc1C(=O)/C=C/c1cccc(Cl)c1 | 39% | 0% | 0% | 0%
17 | CO/C=C(/C(=O)OC)c1ccccc1COc1ccc(C(=O)/C=C/c2ccc(F)cc2)cc1 | 100% | 0% | 0% | 23%

Row | SMILES | inhibition at 200 µg/mL [1] | inhibition at 200 µg/mL (Podosphaera fuliginea) | inhibition at 200 µg/mL (Botrytis cinerea) | inhibition at 200 µg/mL (Rhizoctonia solani)
18 | CO/C=C(/C(=O)OC)c1ccccc1COc1ccc(C(=O)/C=C/c2cccs2)cc1 | 0% | 0% | 0% | 0%
19 | CO/C=C(/C(=O)OC)c1ccccc1COc1ccc(C(=O)/C=C/c2cccc(Br)c2)cc1 | 56% | 0% | 0% | 0%
20 | CCOc1ccc(/C=C/C(=O)c2ccc(OCc3ccccc3/C(=C\OC)C(=O)OC)cc2)cc1 | 59% | 0% | 0% | 0%
21 | CO/C=C(/C(=O)OC)c1ccccc1COc1ccc(C(=O)/C=C/c2ccc(C(C)(C)C)cc2)cc1 | 22% | 67% | 0% | 0%
22 | CO/C=C(/C(=O)OC)c1ccccc1COc1cccc(C(=O)/C=C/c2ccc(C(C)(C)C)cc2)c1 | 28% | 78% | 0% | 0%
23 | CO/C=C(/C(=O)OC)c1ccccc1COc1ccc(C(=O)/C=C/c2ccccc2)cc1 | 0% | 0% | 0% | 0%
24 | CO/C=C(/C(=O)OC)c1ccccc1COc1ccc(C(=O)/C=C/c2ccc(Cl)cc2Cl)cc1 | 67% | 78% | 0% | 27%
25 | CO/C=C(/C(=O)OC)c1ccccc1COc1ccccc1C(=O)/C=C/c1ccc(OC)cc1 | 0% | 0% | 0% | 0%
26 | CO/C=C(/C(=O)OC)c1ccccc1COc1ccccc1C(=O)/C=C/c1ccc(Cl)cc1 | 0% | 0% | 0% | 0%
27 | CO/C=C(/C(=O)OC)c1ccccc1COc1ccc(Cl)cc1C(=O)/C=C/c1ccccc1 | 0% | 0% | 0% | 0%
28 | CO/C=C(/C(=O)OC)c1ccccc1COc1cccc(C(=O)/C=C/c2ccc(Cl)c(Cl)c2)c1 | 0% | 0% | 0% | 0%
29 | CO/C=C(/C(=O)OC)c1ccccc1COc1ccccc1C(=O)/C=C/c1cccc(OC)c1 | 61% | 0% | 11% | 0%
30 | CO/C=C(/C(=O)OC)c1ccccc1COc1cccc(C(=O)/C=C/c2ccc(OC)c(OC)c2)c1 | 72% | 0% | 0% | 0%
31 | CO/C=C(/C(=O)OC)c1ccccc1COc1ccc(C(=O)/C=C/c2ccc(OC)cc2)cc1 | 62% | 0% | 0% | 0%
32 | CCOc1ccc(/C=C/C(=O)c2cccc(OCc3ccccc3/C(=C\OC)C(=O)OC)c2)cc1 | 33% | 0% | 0% | 0%
33 | CO/C=C(/C(=O)OC)c1ccccc1COc1ccccc1C(=O)/C=C/c1ccc(Br)cc1 | 0% | 0% | 0% | 0%
34 | CO/C=C(/C(=O)OC)c1ccccc1COc1cccc(C(=O)/C=C/c2ccc(F)cc2)c1 | 97% | 31% | 0% | 0%

— ChEMBL document CHEMBL3045438, “Synthesis and fungicidal evaluation of novel chalcone-based strobilurin analogues” (2007)
